Columns and labels:
[1] = target: Monoamine transporters; serotonin & dopamine (UniProt P31645+Q01959); test: Selectivity, ratio of binding to serotonin transporter (SERT) and dopamine transporter (DAT); type: protein assay; details: Cercopithecidae
In short: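 Ratio computed as IC50 at SERT ([3H]citalopram binding) divided by IC50 at DAT ([3H]WIN 35,428 binding), both measured in caudate-putamen membranes.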

[2] = target: Sodium-dependent serotonin transporter (Homo sapiens, UniProt P31645); test: Inhibition of [3H]citalopram binding to the serotonin transporter in cynomolgus (macaca fascicularis) monkey caudate putamen.; type: tissue-based, Cercopithecidae; details: target entry is the homologue from another species
Chain of Sodium-dependent serotonin transporter (P31645 whole entry): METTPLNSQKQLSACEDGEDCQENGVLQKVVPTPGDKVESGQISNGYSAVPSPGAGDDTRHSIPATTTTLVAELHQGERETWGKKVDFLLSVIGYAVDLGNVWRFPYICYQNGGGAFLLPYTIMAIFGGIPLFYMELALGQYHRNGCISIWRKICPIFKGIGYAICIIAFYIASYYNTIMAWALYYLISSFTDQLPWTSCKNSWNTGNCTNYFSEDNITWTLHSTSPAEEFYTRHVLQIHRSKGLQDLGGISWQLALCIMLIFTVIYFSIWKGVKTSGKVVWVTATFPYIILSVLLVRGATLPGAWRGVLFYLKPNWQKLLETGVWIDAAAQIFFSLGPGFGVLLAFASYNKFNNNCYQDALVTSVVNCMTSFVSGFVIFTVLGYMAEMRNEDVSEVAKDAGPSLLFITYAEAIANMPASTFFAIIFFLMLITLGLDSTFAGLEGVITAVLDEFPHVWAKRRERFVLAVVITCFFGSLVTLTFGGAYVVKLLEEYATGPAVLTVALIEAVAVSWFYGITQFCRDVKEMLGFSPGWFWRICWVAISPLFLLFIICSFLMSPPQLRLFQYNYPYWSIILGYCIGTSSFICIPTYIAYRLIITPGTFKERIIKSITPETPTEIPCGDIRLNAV
In short: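 Caudate-putamen membranes at 4 mg original wet tissue/mL final, competition vs 1 nM [3H]citalopram in 50 mM Tris·HCl pH 7.4 with 100 mM NaCl, 7–14 drug concentrations, 2 h at 0–4 °C. Filtration on 0.1% polyethyleneimine-presoaked filters, scintillation counting with cpm converted to dpm. Nonspecific binding with 1 μM fluoxetine. IC50 by EBDA, mean of triplicate experiments.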

Chain of Monoamine transporters; serotonin & dopamine (P31645 whole entry, looked up): as the sequence (P31645 whole entry) above
Chain of Monoamine transporters; serotonin & dopamine (Q01959 whole entry, looked up): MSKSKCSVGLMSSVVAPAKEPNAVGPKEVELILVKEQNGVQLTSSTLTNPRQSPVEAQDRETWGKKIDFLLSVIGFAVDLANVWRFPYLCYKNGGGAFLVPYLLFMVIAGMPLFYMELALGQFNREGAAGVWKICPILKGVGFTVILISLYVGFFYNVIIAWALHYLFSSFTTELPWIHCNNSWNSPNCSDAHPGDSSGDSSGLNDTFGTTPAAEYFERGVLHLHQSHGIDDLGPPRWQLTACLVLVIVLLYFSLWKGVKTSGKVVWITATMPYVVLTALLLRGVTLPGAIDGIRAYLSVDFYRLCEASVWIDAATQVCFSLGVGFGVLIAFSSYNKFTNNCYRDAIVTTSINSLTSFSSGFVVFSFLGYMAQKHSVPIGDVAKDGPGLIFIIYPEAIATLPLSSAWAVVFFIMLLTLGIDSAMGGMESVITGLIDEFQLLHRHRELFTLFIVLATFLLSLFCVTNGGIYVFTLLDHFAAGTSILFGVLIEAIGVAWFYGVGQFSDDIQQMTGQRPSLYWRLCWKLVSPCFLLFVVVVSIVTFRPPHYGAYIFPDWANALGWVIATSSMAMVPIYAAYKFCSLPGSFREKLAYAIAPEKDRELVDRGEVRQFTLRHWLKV

| SMILES | Selectivity [1] | IC50 [2] | IC50 ([2]; read-out: IC50) [nM] |
| --- | --- | --- | --- |
| COC(=O)[C@@H]1C2CCC(C2)CC1c1ccc2ccccc2c1 (stereo partly specified) | 4 | 106 nM | – |
| COC(=O)C1=C(c2ccc(F)cc2)CC2CCC1C2 (stereo unspecified) | 91 | 35400 nM | – |
| COC(=O)[C@H]1C2CCC(C2)C[C@@H]1c1ccc2ccccc2c1 (stereo in doubt; 9b) [listing 1 of 2 here] | – | 64 nM | – |
| COC(=O)[C@@H]1C2CCC(C2)C[C@@H]1c1ccc(Cl)c(Cl)c1 (stereo partly specified) | 46 | 650 nM | – |
| COC(=O)[C@H]1C2CCC(C2)C[C@@H]1c1ccc(Cl)c(Cl)c1 (stereo in doubt; 7a) [listing 1 of 2 here] | – | 33 nM | – |
| COC(=O)[C@H]1C2CCC(C2)C[C@@H]1c1ccc(Cl)c(Cl)c1 (stereo in doubt; 9a) [listing 1 of 2 here] | – | 180 nM | – |
| COC(=O)C1C(c2ccc(Cl)c(Cl)c2)CC2CCC1N2C (stereo in doubt; 13a) [listing 1 of 2 here] | – | 358 nM | – |
| COC(=O)c1ccccc1-c1ccc(F)cc1 | 2 | – | 33000 |
| COC(=O)C1=C(c2ccc(Cl)c(Cl)c2)CC2CCC1C2 (stereo unspecified) | 726 | – | – |
| COC(=O)c1ccccc1-c1ccccc1 | – | – | > 70000 |
| COC(=O)[C@H]1[C@@H](c2ccc(F)cc2)C[C@H]2CC[C@H]1N2C (stereo in doubt; 13c) | – | 12200 nM | – |
| COC(=O)C1C2CCC(C2)CC1c1ccccc1 (stereo unspecified) | 25 | – | > 20000 |
| COC(=O)C1C(c2ccc(Cl)c(Cl)c2)CC2CCC1N2C (stereo in doubt; 13a) [listing 2 of 2 here] | 179 | – | – |
| COC(=O)[C@H]1C2CCC(C2)C[C@@H]1c1ccc2ccccc2c1 (stereo in doubt; 9b) [listing 2 of 2 here] | 4 | – | – |
| COC(=O)[C@H]1C2CCC(C2)C[C@@H]1c1ccc2ccccc2c1 (stereo in doubt; 8b) [listing 1 of 2 here] | 67 | – | – |
| COC(=O)C1C(c2ccc3ccccc3c2)CC2CCC1N2C (stereo unspecified) | 4 | 2.19 nM | – |
| COC(=O)C1=C(c2ccccc2)CC2CCC1N2C (stereo unspecified) | – | Not Active | – |

| SMILES | Selectivity [1] | IC50 [2] | IC50 ([2]; read-out: IC50) [nM] |
| --- | --- | --- | --- |
| COC(=O)[C@H]1C2CCC(C2)C[C@@H]1c1ccc2ccccc2c1 (stereo in doubt; 8b) [listing 2 of 2 here] | – | 807 nM | – |
| COC(=O)c1ccccc1-c1ccc(Cl)cc1 | 68 | – | 46000 |
| COC(=O)C1=C(c2ccc3ccccc3c2)CC2CCC1C2 (stereo unspecified) | 119 | 1310 nM | – |
| COC(=O)C1=C(c2ccc(Cl)c(Cl)c2)CC2CCC1N2C (stereo unspecified) | 723 | – | – |
| COC(=O)C1C(c2ccc(Cl)c(Cl)c2)CC2CCC1N2C (stereo in doubt; 12a) [listing 1 of 2 here] | 2 | – | – |
| COC(=O)C1=C(c2ccc(F)cc2)CC2CCC1N2C (stereo unspecified) | 20 | – | 7990 |
| COC(=O)C1=C(c2ccccc2)CC2CCC1C2 (stereo unspecified) | – | – | > 10000 |
| COC(=O)[C@H]1C2CCC(C2)C[C@@H]1c1ccc(Cl)c(Cl)c1 (stereo in doubt; 9a) [listing 2 of 2 here] | 14 | – | – |
| COC(=O)c1ccccc1C(=O)OC [DIMETHYL PHTHALATE] | – | – | > 100000 |
| COC(=O)[C@H]1C(c2ccc3ccccc3c2)CC2CCC1N2C (stereo partly specified) | 10 | 5.95 nM | – |
| COC(=O)C1=C(c2ccc3ccccc3c2)CC2CCC1N2C (stereo unspecified) | 38 | – | 109 |
| COC(=O)C1C(c2ccc(Cl)c(Cl)c2)CC2CCC1N2C (stereo in doubt; 12a) [listing 2 of 2 here] | – | 2 nM | – |
| COC(=O)[C@H]1C2CCC(C2)C[C@@H]1c1ccc(Cl)c(Cl)c1 (stereo in doubt; 7a) [listing 2 of 2 here] | 3 | – | – |
| COC(=O)C1C(c2ccc(Cl)c(Cl)c2)CC2CCC1N2C (stereo in doubt; 14a) | 68 | – | – |
| COC(=O)[C@@H]1C2CCC(C2)C[C@@H]1c1ccc2ccccc2c1 (stereo partly specified) | 2 | 60 nM | – |
| COC(=O)c1ccccc1-c1ccc2ccccc2c1 | 69 | 10000 nM | – |

Reference: ChEMBL document CHEMBL1133606, “2-Carbomethoxy-3-aryl-8-bicyclo[3.2.1]octanes: potent non-nitrogen inhibitors of monoamine transporters” (J Med Chem, 2000)
